Series [1] concerns Trypanosoma brucei brucei. Put plainly: Antitrypanosomal activity against trypomastigote stage of Trypanosoma brucei brucei AnTat 1.9 assessed as decrease in parasite viability after 69 hrs by Alamar Blue assay. As to conditions: AnTat 1.9, 69 h. The format is functional, organism-based.
Series [2] in a line: Electrochemical behavior of the compound assessed as redox potential corrected toward normal hydrogen electrode at 10^-3 mol/L by cyclic voltammetry. As to conditions: 1000 µM.
The test system of series [3] is HepG2. The series is described as follows: Cytotoxicity against human HepG2 cells assessed as decrease in cell viability after 72 hrs by MTT assay. The settings on record: hepg2, 72 h. In general terms: Formazan colour is commonly taken as a measure of viable cells.
The subject of series [4] is Leishmania infantum. Put plainly: microbe, parasite or virus in culture. The format is functional, organism-based. The settings on record: MHOM/MA/67/ITMAP-263, 48 h.
The test system of series [5] is Leishmania donovani. Put plainly: Antileishmanial activity against amastigote stage of Leishmania donovani MHOM/IN/00/DEVI infected in human THP1 cells assessed as inhibition of parasite infection after 120 hrs by Giemsa staining-based microscopic method. The format is functional, organism-based. As to conditions: THP-1, 120 h. Summed up: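 THP-1 cells differentiated with PMA (50 ng/mL final), 48 h at 37 °C, 6% CO2, then infected 10:1 with promastigotes acid-primed 24 h at 27 °C in Schneider 20% FCS pH 5.4. After 24 h, compounds in DMSO (<0.5% v/v) added in duplicate for 120 h. Methanol fixation and Giemsa staining; ≥200 cells counted. IC50 is the concentration halving infected macrophages, nonlinear regression, mean of three independent experiments.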

In series [6] the test system is THP-1. Put plainly: Cytotoxicity against human THP1 cells assessed as decrease in cell viability after 72 hrs by MTT assay. The settings on record: thp-1, 72 h. Format: cell-based. Summed up:
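PMA-differentiated THP-1 (50 ng/mL final), 10⁶ cells/mL in complete RPMI, 48 h. Compounds in DMSO (<0.5% v/v) for 72 h at 37 °C. MTT 0.5 mg/mL for 2 h, formazan dissolved in DMSO, A570 with 630 nm reference. Viability expressed as percent of untreated control; doxorubicin as positive control; 50% cytotoxic concentration from dose–response curve.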

The target in series [7] is T1, serum albumin (Homo sapiens, UniProt P02768). The series is described as follows: (§1) Binding affinity to human serum albumin assessed as fraction unbound after 4 hrs by LC-MS method. Format: ADME. The settings on record: human serum albumin.
For series [8], the target named is Albumin (Homo sapiens, UniProt P02768). The description is as §1. The format is ADME. The settings on record: isolated protein, 4 h.
The target of series [9] is T1, serum albumin. Put plainly: Binding affinity to human serum albumin after 4 hrs by LC-MS method. The format is ADME. The settings on record: read-out: PB (converted).

As usually defined, the IC50 is the midpoint of a concentration-inhibition curve. Usually CC50 stands for the concentration at which the toxic effect on the cells reaches its halfway point.

Each structure is given as a SMILES string.

T1 sequence (P02768 whole entry): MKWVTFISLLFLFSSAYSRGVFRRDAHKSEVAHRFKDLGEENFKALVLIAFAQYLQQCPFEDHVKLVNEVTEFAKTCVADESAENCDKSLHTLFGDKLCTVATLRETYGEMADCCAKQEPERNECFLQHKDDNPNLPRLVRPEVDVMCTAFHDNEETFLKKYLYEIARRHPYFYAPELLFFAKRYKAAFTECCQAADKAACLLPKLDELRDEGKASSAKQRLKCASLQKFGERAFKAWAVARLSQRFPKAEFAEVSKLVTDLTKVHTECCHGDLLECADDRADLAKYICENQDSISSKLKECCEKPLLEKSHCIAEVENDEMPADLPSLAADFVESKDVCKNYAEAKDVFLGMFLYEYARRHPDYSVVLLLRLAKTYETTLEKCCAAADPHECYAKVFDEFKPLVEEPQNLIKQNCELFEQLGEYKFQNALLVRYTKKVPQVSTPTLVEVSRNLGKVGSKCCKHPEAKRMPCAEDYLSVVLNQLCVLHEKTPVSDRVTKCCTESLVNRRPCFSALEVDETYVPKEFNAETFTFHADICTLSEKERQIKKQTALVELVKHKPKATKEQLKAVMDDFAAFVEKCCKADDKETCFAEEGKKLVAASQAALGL
Sequence of Albumin (P02768 whole entry): as above

With `O=[N+]([O-])c1cccc2cccnc12`, the IC50 in [1] was 17.9 µM; in [4], over 100 µM. The Activity in [2] is given as -0.84 V. For the same compound, the CC50 in series [3] was over 100 µM.

As to `Oc1ccc2ccccc2n1`, the IC50 in series [1] was over 50 µM; in series [4] it was over 100 µM. For the same compound, the Activity in series [2] is listed as -1.86 V. The CC50 in series [3] is over 100 µM.

In the case of `O=[N+]([O-])c1cccc2nc(O)ccc12`, the half-maximal inhibitory concentration (IC50) in series [1] was over 50 µM; in series [4], over 100 µM. The Activity in series [2] is listed as -0.67 V. In [3], the CC50 was over 100 µM.

With `O=[N+]([O-])c1ccc2nc(O)ccc2c1`, the figures for the IC50 in [1] and in series [4] were 2.3 µM and over 100 µM, respectively. In addition, the Activity in series [2] is given as -0.82 V. For the same compound, the CC50 in series [3] was over 100 µM.

Regarding `Cn1c(=O)ccc2ccccc21`, the IC50 in [1] was over 50 µM; in series [4] it was over 100 µM. Besides, the CC50 in series [3] is over 100 µM.

Consider `O=c1cc(Br)c2cccc([N+](=O)[O-])c2[nH]1`, for which the IC50 stood at 5.5 µM in [1] and 20.3 µM in [4]. Further, the Activity in series [2] is recorded as -0.51 V. In [3], the CC50 came to 60 µM.

On to `CC(=O)Nc1ccccc1[N+](=O)[O-]`, for which the values for the IC50 in [1] and in series [4] were over 50 µM and over 100 µM, respectively. Also, the Activity in series [2] is listed as -0.68 V. Also, in series [3], the CC50 is over 100 µM.

As for `Cc1ccc2ccc(=O)[nH]c2c1[N+](=O)[O-]`, the IC50 in series [1] is over 50 µM; in series [4], over 100 µM. In addition, the Activity in series [2] was -0.71 V. For the same compound, the CC50 in series [3] is over 100 µM.

`COc1nc2c([N+](=O)[O-])cccc2cc1Br`: the IC50 in series [1] is 0.4 µM; in series [4], over 6.2 µM. The Activity in [2] is -0.86 V. Besides, the CC50 in [3] is over 6.2 µM.

For `CC(C)(C)OC(=O)NCCOCCOCCNCc1cc(=O)[nH]c2c([N+](=O)[O-])cccc12`, the IC50 in series [1] was 2.5 µM; in series [4], over 100 µM. Further, the CC50 in [3] is over 100 µM.

For `Nc1ccc2cccnc2c1[N+](=O)[O-]`, the values for the IC50 in [1] and in series [4] were over 50 µM and over 100 µM, respectively. Also, in series [2], the Activity is listed as -1.1 V. The CC50 in [3] was over 100 µM.

Take `COc1ccc2ccc(=O)[nH]c2c1[N+](=O)[O-]`: the results for the IC50 in series [1] and in series [4] were over 50 µM and over 100 µM, respectively. Moreover, the Activity in series [2] is recorded as -0.75 V. The CC50 in series [3] is over 100 µM.

As to `Cc1cc(=O)[nH]c2c([N+](=O)[O-])cccc12`, the IC50 in series [1] came out at 20.9 µM; in series [4], 10.2 µM. Further, the Activity in series [2] is -0.53 V. Further, in [3], the CC50 is 110 µM.

In the case of `O=c1cnc2cccc([N+](=O)[O-])c2[nH]1`, the IC50 worked out at 7.3 µM in series [1] and 11 µM in series [4]. The Activity in series [2] is -0.46 V. The CC50 in series [3] came out at 125 µM.

In the case of `COc1ccc([N+](=O)[O-])c2[nH]c(=O)ccc12`, the IC50 is over 50 µM in series [1] and over 100 µM in series [4]. In series [2], the Activity is on record as -0.65 V. The CC50 in series [3] was over 100 µM.

Regarding `Nc1cccc2cc(Br)c(=O)[nH]c12`, the IC50 in series [1] and in [4] was over 50 µM throughout. Besides, the CC50 in [3] is over 100 µM.

`O=c1cc(CO)c2cccc([N+](=O)[O-])c2[nH]1`: the IC50 in series [1] was 38.3 µM; in [4], 23.4 µM. For the same compound, in [3], the CC50 is over 100 µM.

With `Cc1cc([N+](=O)[O-])c2[nH]c(=O)ccc2c1`, the IC50 was 2.1 µM in series [1] and 23 µM in series [4]. Besides, the Activity in series [2] is listed as -0.56 V. The CC50 in series [3] is over 100 µM.

Regarding `O=c1[nH]c2c([N+](=O)[O-])cccc2cc1Cl`, the IC50 turned out to be 1.2 µM in series [1] and 16 µM in series [4]. The Activity in [2] is given as -0.47 V. Besides, the CC50 in series [3] was determined as 85 µM.

Turning to `NCCOCCOCCNCc1cc(=O)[nH]c2c([N+](=O)[O-])cccc12`, the figures for the IC50 in [1] and in [4] were 7.6 µM and over 100 µM, respectively. The 50% cytotoxic concentration (CC50) in [3] is over 100 µM.

`CC(=O)Nc1ccc2cccnc2c1[N+](=O)[O-]`: the IC50 in [1] is 10.8 µM; in series [4], over 100 µM. The Activity in series [2] was -0.86 V. The CC50 in series [3] was over 100 µM.

As for `COc1cc([N+](=O)[O-])c2[nH]c(=O)ccc2c1`, the figures for the IC50 in [1] and in series [4] were over 50 µM and over 100 µM, respectively. Further, the Activity in series [2] is recorded as -0.58 V. The CC50 in series [3] is over 100 µM.

Regarding `Cc1ccc([N+](=O)[O-])c2[nH]c(=O)ccc12`, the IC50 in series [1] was 29.1 µM; in series [4], 25.2 µM. For the same compound, the Activity in [2] is on record as -0.58 V. For the same compound, the CC50 in series [3] was over 100 µM.

As to `C[C@@H]1[C@H](O)[C@@H](C)/C=C/C=C/C=C/C=C/C=C/C=C/C=C/[C@H](O[C@@H]2O[C@H](C)[C@@H](O)[C@H](N)[C@@H]2O)C[C@@H]2O[C@](O)(C[C@@H](O)C[C@@H](O)[C@H](O)CC[C@@H](O)C[C@@H](O)CC(=O)O[C@H]1C)C[C@H](O)[C@H]2C(=O)O` [AMPHOTERICIN B], the values for the IC50 in series [5] and in [4] were 0.4 µM and 0.06 µM, respectively. Further, the CC50 in series [6] stood at 3.6 µM.

As for `NC(=O)N1c2ccccc2C=Cc2ccccc21` [CARBAMAZEPINE], the fraction unbound at 4 h in series [7] and in [9] was 0.276 each time. In addition, the logFu in [8] is -0.56.

Take `NCCC[C@](N)(C(=O)O)C(F)F` [EFLORNITHINE, (S)-]: the IC50 in series [1] was determined as 15.8 µM. For the same compound, the CC50 in series [3] was over 100 µM.

For the compound `CSc1ccc(OCc2ncc([N+](=O)[O-])n2C)cc1` [FEXINIDAZOLE], the IC50 was over 50 µM in [5], 0.4 µM in series [1] and 3.4 µM in series [4]. Besides, the CC50 in series [6] is over 62.5 µM; in series [3], over 200 µM.

`CCCCCCCCCCCCCCCCOP(=O)([O-])OCC[N+](C)(C)C` [MILTEFOSINE]: the IC50 in series [5] was 5.4 µM; in series [4] it was 0.8 µM. Also, the CC50 in series [6] was over 40 µM.

In the case of `O=[N+]([O-])c1ccccc1` [NITROBENZENE], the IC50 in series [1] was over 50 µM; in series [4] it was over 100 µM. Moreover, the Activity in [2] was -0.85 V. For the same compound, the 50% cytotoxic concentration (CC50) in [3] is over 100 µM.

As for `Cc1ccc(C(=O)Nc2ccc(S(=O)(=O)O)c3cc(S(=O)(=O)O)cc(S(=O)(=O)O)c23)cc1NC(=O)c1cccc(NC(=O)Nc2cccc(C(=O)Nc3cc(C(=O)Nc4ccc(S(=O)(=O)O)c5cc(S(=O)(=O)O)cc(S(=O)(=O)O)c45)ccc3C)c2)c1` [SURAMIN], in [3], the CC50 was over 100 µM.

Values taken from ChEMBL document CHEMBL4152289, “Novel 8-nitroquinolin-2(1H)-ones as NTR-bioactivated antikinetoplastid molecules: Synthesis, electrochemical and SAR study” (Eur J Med Chem, 2018).
